Assay results: ChEMBL document CHEMBL5620435, “Elucidating the Mechanism of Metabolism of Cannabichromene by Human Cytochrome P450s” (J Nat Prod, 2024)
pKi: −log10 of the molar value. Calls of active or inactive are those of the source. No cut-off for these calls is given here.

Legend:
BV-2 [1] = test: Antiinflammatory activity in LPS-induced mouse BV-2 cells assessed as reduction in IL-6 production preincubated for 4 hrs followed by LPS stimulation for 24 hrs by ELISA; format: functional, cell-based; details: dose 0.1-5 µM, time 28.0 hrs
Procedure, shortened: (§1)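 BV-2 microglia in high-glucose DMEM with 5% heat-inactivated FBS, 37 °C, 5% CO2. Cells (50 000/well) were pretreated with cannabinoids at 0.1, 1.0, 2.5 or 5.0 μM (ethanol 0.1% final) for 4 h, then stimulated with LPS (25 ng/mL) for 24 h. Medium was collected. NO was read by Griess assay at 540 nm against a sodium nitrite calibration curve. IL-6, TNFα and Arg1 were measured by ELISA.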

BV-2 [2] = test: Cytotoxicity against mouse BV-2 cells assessed as reduction in cell viability at 0.1 to 5 uM incubated for 24 hrs by MTT assay; format: toxicity, cell-based; details: bv-2, 24 h, dose 0.1-5 µM
Procedure, shortened: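 BV-2 cells were seeded at about 10 000/well and grown for 24 h. They were preincubated 4 h with cannabinoids at 0.1, 1.0, 2.5 or 5.0 μM (0.1% ethanol), then held 24 h with or without LPS (25 ng/mL). MTT reagent was added for 4 h at 37 °C, the formazan was dissolved, and absorbance was read at 570 nm.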

BV-2 [3] = test: Antiinflammatory activity in LPS-induced mouse BV-2 cells assessed as reduction in TNF-alpha production preincubated for 4 hrs followed by LPS stimulation for 24 hrs by ELISA; format: functional, cell-based; details: dose 0.1-5 µM, time 28.0 hrs; procedure, shortened: as §1
BV-2 [4] = test: Antiinflammatory activity in LPS-induced mouse BV-2 cells assessed as increase in Arg-1 production preincubated for 4 hrs followed by LPS stimulation for 24 hrs by ELISA; format: functional, cell-based; details: dose 0.1-5 µM, time 28.0 hrs; procedure, shortened: as §1
[5] = Drug metabolism assessed as benzylic hydroxylation mediated 7-(1-hydroxypentyl)-2-methyl-2-(4-methylpent-3-en-1-yl)-2H-chromen-5-ol metabolite formation; format: ADME; details: 40 min, dose 5-80 µM
Procedure, shortened: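 Pooled human liver microsomes (mixed-gender, 50 donors) gave 0.4 μM CYP final in 0.1 M phosphate pH 7.4. CBC 40 μM final was preincubated 10 min. NADPH 1 mM final was added and the reaction ran 30 min at 37 °C. It was quenched and extracted three times with hexane/ethyl acetate (80:20), dried, resuspended in 95% ethanol and analysed by LC-MS (C18, positive ESI).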

Cytochrome P450 2C8 [6] = target: T1, Cytochrome P450 2C8 (Homo sapiens, UniProt P10632); test: Drug metabolism assessed as ratio of CYP2C8 (unknown origin) mediated (E)-2-(5-hydroxy-4-methylpent-3-en-1-yl)-2-methyl-7-pentyl-2H-chromen-5-ol formation to 2-(2-(3,3-dimethyloxiran-2-yl)ethyl)-2-methyl-7-pentyl-2H-chromen-5-ol formation; format: ADME
T1 sequence (P10632 whole entry): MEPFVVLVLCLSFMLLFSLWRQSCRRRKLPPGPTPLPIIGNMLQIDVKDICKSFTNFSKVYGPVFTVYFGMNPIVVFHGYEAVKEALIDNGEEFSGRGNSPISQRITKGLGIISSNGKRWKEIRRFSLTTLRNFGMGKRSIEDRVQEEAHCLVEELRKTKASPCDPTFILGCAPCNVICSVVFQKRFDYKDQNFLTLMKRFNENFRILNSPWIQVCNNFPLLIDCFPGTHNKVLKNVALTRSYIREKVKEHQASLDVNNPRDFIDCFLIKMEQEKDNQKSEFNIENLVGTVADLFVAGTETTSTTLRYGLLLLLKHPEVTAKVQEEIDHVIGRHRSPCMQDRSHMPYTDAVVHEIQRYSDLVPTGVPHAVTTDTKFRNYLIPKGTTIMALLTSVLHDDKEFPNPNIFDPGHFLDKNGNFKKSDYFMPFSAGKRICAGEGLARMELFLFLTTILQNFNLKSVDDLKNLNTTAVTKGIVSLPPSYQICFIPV
Procedure, shortened: (§2)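 Recombinant CYP (0.5 μM final) was reconstituted in POPC:POPS (8:2) with CPR (0.6 μM) in 0.1 M potassium phosphate pH 7.4. CBC (5–80 μM) was preincubated 10 min at 37 °C and the reaction started with NADPH. Products were extracted three times with hexane/ethyl acetate (80:20), dried, resuspended in ethanol and analysed by LC-MS/MS.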

[7] = Drug metabolism in C57BL/6J mouse plasma assessed as (E)-2-(5-hydroxy-4-methylpent-3-en-1-yl)-2-methyl-7-pentyl-2H-chromen-5-ol metabolite formation at 20 mg/kg, iv administered via tail vein measured after 2 hrs by LC/MS/MS analysis; format: ADME, organism-based; details: in vivo
Procedure, shortened: (§3)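 Female C57BL/6J mice, 8–10 weeks old, received CBC at 20 mg/kg in PBS with 6% Tween-80, IV via the tail vein or IP (n = 3 per route). Blood was taken terminally by cardiac puncture into heparin at 0.5 and 2 h. Plasma (200 μL) was extracted with hexane/ethyl acetate (80:20). CBC and metabolites were quantified by targeted LC-MS/MS (C6-phenyl column, positive ESI) as means ±SE.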

[8] = Drug metabolism in C57BL/6J mouse plasma assessed as (E)-2-(5-hydroxy-4-methylpent-3-en-1-yl)-2-methyl-7-pentyl-2H-chromen-5-ol metabolite formation at 20 mg/kg, iv administered via tail vein measured after 0.5 hrs by LC/MS/MS analysis; format: ADME, organism-based; details: in vivo; procedure, shortened: as §3
Cytochrome P450 2J2 [9] = target: T2, Cytochrome P450 2J2 (Homo sapiens, UniProt P51589); test: Binding affinity to CYP2J2 (unknown origin) assessed as fold increase in apparent dissociation constant by spectroscopic titration analysis in presence of cytochrome P450 reductase; format: ADME
T2 sequence (P51589 whole entry): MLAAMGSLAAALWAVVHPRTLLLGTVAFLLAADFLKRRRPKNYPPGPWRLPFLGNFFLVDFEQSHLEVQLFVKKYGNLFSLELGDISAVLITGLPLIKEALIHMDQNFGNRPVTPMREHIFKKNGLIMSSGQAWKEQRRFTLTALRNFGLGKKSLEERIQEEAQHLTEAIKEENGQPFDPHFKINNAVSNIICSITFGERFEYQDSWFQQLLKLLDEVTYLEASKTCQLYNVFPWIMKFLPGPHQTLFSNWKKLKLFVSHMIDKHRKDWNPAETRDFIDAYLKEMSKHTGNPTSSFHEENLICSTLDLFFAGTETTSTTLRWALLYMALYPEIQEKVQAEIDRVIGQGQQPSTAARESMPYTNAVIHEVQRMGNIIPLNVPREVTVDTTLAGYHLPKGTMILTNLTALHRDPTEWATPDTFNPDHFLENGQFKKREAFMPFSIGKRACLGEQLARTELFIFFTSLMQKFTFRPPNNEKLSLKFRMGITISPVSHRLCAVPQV
Procedure, shortened: (§4)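 His-tagged CYPs were expressed in E. coli and Ni-NTA purified. Buffer-exchanged CYP was in 0.1 M phosphate pH 7.4. CPR was added and the pair was preincubated 5 min; final protein was 5–6 μM each. CBC (ethanol stock, ≤1% final) was titrated 0–100 μM with 5 min at 37 °C per step. The Soret shift from ~417 to ~390 nm was recorded as a difference spectrum. Kd(app) came from a one-site binding fit and was compared with CYP alone (4–5 μM protein).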

Cytochrome P450 2C8 [10] = target: T1, Cytochrome P450 2C8; test: Binding affinity to CYP2C8 (unknown origin) assessed as fold increase in apparent dissociation constant by spectroscopic titration analysis in presence of cytochrome P450 reductase; format: ADME; procedure, shortened: as §4
Cytochrome P450 2D6 = Cytochrome P450 2D6 (Homo sapiens, UniProt P10635); test: Binding affinity to CYP2D6 (unknown origin) assessed as fold increase in apparent dissociation constant by spectroscopic titration analysis in presence of cytochrome P450 reductase; format: ADME; procedure, shortened: as §4
Cytochrome P450 2J2 [11] = target: T2, Cytochrome P450 2J2; test: Drug metabolism assessed as ratio of CYP2J2 (unknown origin) mediated (E)-2-(5-hydroxy-4-methylpent-3-en-1-yl)-2-methyl-7-pentyl-2H-chromen-5-ol formation to 2-(2-(3,3-dimethyloxiran-2-yl)ethyl)-2-methyl-7-pentyl-2H-chromen-5-ol formation; format: ADME; procedure, shortened: as §2
Cytochrome P450 3A4 = Cytochrome P450 3A4 (Homo sapiens, UniProt P08684); test: Binding affinity to CYP3A4 (unknown origin) assessed as fold increase in apparent dissociation constant by spectroscopic titration analysis in presence of cytochrome P450 reductase; format: ADME; procedure, shortened: as §4
[12] = Drug metabolism in C57BL/6J mouse plasma assessed as 2-(2-(3,3-dimethyloxiran-2-yl)ethyl)-2-methyl-7-pentyl-2H-chromen-5-ol metabolite formation at 20 mg/kg, ip measured after 0.5 to 2 hrs by LC/MS/MS analysis; format: ADME, organism-based; details: in vivo, time 0.5-2 hrs; procedure, shortened: as §3
[13] = Stability in C57BL/6J mouse plasma assessed as compound consumption by measuring reduction in parent compound level at 20 mg/kg, ip measured after 0.5 to 2 hrs by LC-MS/MS analysis; format: ADME, organism-based; details: in vivo, time 0.5-2 hrs; procedure, shortened: as §3
[14] = Drug metabolism in C57BL/6J mouse plasma assessed as (E)-2-(5-hydroxy-4-methylpent-3-en-1-yl)-2-methyl-7-pentyl-2H-chromen-5-ol metabolite formation at 20 mg/kg, ip measured after 0.5 hrs by LC/MS/MS analysis; format: ADME, organism-based; details: in vivo; procedure, shortened: as §3
[15] = Drug metabolism in C57BL/6J mouse plasma assessed as 5-(5-hydroxy-2-methyl-7-pentyl-2H-chromen-2-yl)-2-methylpentane-2,3-diol metabolite formation at 20 mg/kg, iv administered via tail vein measured after 0.5 to 2 hrs by LC/MS/MS analysis; format: ADME, organism-based; details: in vivo, time 0.5-2 hrs; procedure, shortened: as §3
[16] = Drug metabolism in C57BL/6J mouse plasma assessed as 5-(5-hydroxy-2-methyl-7-pentyl-2H-chromen-2-yl)-2-methylpentane-2,3-diol metabolite formation at 20 mg/kg, ip measured after 0.5 to 2 hrs by LC/MS/MS analysis; format: ADME, organism-based; details: in vivo, time 0.5-2 hrs; procedure, shortened: as §3
Cannabinoid receptor 1 = Cannabinoid receptor 1 (Homo sapiens, UniProt P21554); test: Displacement of d [3H]CP-55,940 from CBR1 (unknown origin) expressed in Sf9 cell membrane assessed as inhibition constant by Topcount scintillation counting analysis; format: cell membranes
[17] = Drug metabolism in C57BL/6J mouse plasma assessed as 2-(2-(3,3-dimethyloxiran-2-yl)ethyl)-2-methyl-7-pentyl-2H-chromen-5-ol metabolite formation at 20 mg/kg, iv administered via tail vein measured after 0.5 to 2 hrs by LC/MS/MS analysis; format: ADME, organism-based; details: in vivo, time 0.5-2 hrs; procedure, shortened: as §3
Cannabinoid receptor 2 = Cannabinoid receptor 2 (Homo sapiens, UniProt P34972); test: Binding affinity to CBR2 (unknown origin)
[18] = Drug metabolism in C57BL/6J mouse plasma assessed as (E)-2-(5-hydroxy-4-methylpent-3-en-1-yl)-2-methyl-7-pentyl-2H-chromen-5-ol metabolite formation at 20 mg/kg, ip measured after 2 hrs by LC/MS/MS analysis; format: ADME, organism-based; details: in vivo; procedure, shortened: as §3

Cannabinoid receptor 2, sequence (P34972 whole entry): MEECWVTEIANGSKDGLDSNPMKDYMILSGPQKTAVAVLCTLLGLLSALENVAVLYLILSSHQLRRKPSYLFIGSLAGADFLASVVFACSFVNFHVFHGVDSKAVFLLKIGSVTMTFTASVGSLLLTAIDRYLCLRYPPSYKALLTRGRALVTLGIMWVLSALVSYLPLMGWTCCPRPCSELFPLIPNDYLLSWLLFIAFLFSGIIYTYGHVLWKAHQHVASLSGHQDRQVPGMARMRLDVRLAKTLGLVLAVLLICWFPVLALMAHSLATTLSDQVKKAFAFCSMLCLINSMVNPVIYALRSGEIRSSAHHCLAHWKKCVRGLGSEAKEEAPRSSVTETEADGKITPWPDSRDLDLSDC
Cytochrome P450 3A4, sequence (P08684 whole entry): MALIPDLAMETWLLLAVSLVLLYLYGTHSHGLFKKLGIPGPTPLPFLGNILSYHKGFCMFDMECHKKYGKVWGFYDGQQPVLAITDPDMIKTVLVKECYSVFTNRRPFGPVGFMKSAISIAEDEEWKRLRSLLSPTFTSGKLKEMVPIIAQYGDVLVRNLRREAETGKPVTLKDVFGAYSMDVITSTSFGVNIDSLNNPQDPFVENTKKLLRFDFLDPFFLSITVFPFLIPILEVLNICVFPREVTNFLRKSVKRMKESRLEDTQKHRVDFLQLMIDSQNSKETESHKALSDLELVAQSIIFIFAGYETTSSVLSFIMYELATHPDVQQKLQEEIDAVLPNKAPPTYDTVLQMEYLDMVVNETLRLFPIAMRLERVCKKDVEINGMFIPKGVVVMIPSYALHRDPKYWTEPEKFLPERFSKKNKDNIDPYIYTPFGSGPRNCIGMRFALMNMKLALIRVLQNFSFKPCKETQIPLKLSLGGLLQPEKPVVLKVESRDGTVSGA
Cytochrome P450 2D6, sequence (P10635 whole entry): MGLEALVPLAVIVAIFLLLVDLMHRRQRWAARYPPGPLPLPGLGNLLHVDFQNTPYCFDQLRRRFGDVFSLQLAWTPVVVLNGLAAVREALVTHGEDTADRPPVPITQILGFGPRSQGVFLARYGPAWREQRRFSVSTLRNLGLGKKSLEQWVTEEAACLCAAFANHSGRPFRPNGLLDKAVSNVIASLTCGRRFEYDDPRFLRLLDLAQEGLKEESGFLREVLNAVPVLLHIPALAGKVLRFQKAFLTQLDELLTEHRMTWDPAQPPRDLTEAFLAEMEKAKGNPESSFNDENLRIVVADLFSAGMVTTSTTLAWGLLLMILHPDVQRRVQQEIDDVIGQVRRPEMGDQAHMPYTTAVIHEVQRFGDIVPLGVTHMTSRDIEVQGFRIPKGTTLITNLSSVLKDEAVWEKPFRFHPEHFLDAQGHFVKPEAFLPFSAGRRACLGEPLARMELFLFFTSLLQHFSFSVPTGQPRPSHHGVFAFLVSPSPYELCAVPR
Cannabinoid receptor 1, sequence (P21554 whole entry): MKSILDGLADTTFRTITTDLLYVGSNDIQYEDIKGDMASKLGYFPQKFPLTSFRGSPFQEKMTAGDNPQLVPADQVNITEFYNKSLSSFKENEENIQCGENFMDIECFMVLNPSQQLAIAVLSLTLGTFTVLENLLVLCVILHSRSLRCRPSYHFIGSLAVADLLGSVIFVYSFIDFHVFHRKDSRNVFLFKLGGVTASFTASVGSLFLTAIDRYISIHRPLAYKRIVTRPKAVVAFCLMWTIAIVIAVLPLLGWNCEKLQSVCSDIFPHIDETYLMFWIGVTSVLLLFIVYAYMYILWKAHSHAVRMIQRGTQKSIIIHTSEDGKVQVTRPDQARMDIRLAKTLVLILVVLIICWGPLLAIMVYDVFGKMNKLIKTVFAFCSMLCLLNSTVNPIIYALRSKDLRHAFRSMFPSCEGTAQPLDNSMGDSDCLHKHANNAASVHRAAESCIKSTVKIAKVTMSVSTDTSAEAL

For `CCCCCc1cc(O)c2c(c1)OC(C)(CCC1OC1(C)C)C=C2` (stereo not given), the Activity (BV-2 [1]) was “Active” and the Activity (BV-2 [2]) was “Non-Toxic”.

For `CCCCC(O)c1cc(O)c2c(c1)OC(C)(CCC=C(C)C)C=C2` (stereo not given), the Activity (BV-2 [3]) was “Dose-Dependent Effect”, the Activity (BV-2 [1]) was “Active” and the Activity (BV-2 [2]) was “Non-Toxic”. For the same molecule, the Activity (BV-2 [4]) was “Dose-Dependent Effect”.

For `CCCCCc1cc(O)c2c(c1)OC(C)(CCC=C(C)C)C=C2` (stereo not given) [CANNABICHROMENE], the Drug metabolism [5] was “Metabolite_Detected”, the Ratio (Cytochrome P450 2C8 [6]) was ~ 5 and the Drug metabolism [7] was “Metabolite_Notdetected”. The Drug metabolism [8] was “Metabolite_Detected”, the “fold change (FC)” value (Cytochrome P450 2J2 [9]) was 3 and the “fold change (FC)” value (Cytochrome P450 2C8 [10]) was 5. The “fold change (FC)” value (Cytochrome P450 2D6) was 3, the Ratio (Cytochrome P450 2J2 [11]) was ~ 50 and the “fold change (FC)” value (Cytochrome P450 3A4) was 5. For the same molecule, the Drug metabolism [12] was “Metabolite_Detected”, the Drug metabolism [13] was “Metabolite_Detected” and the Drug metabolism [14] was “Metabolite_Detected”. For the same molecule, the Drug metabolism [15] was “Metabolite_Detected”, the Drug metabolism [16] was “Metabolite_Detected” and the Activity (BV-2 [2]) was “Non-Toxic”. The pKi (Cannabinoid receptor 1) was about 6.15, the Drug metabolism [17] was “Metabolite_Detected” and the pKi (Cannabinoid receptor 2) was about 7.00. For the same molecule, the Drug metabolism [18] was “Metabolite_Notdetected”.
